Measurements taken from ChEMBL document CHEMBL1124476, “1-(2-aminoethyl)-6-aryl-4H- [1,2,4]triazolo[4,3-a][1,4]benzodiazepines with diuretic and natriuretic activity” (J Med Chem, 1989).

Experiments:
[1] = Diuretic activity at 40 mg/kg (screening dose-105.3 umol/kg) in […] in a one stage experiment; T/C = urine vol of treated rats / urine vol of control rats; assay type: functional
How it was run: (§1)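 40 mg/kg given by gavage in 25 mL/kg 0.9% saline with 0.5% (carboxymethyl)cellulose. Four rats per agent, two per metabolism cage; 20 controls; 5 h urine. T/C = treated/control urine volume. Stage-1 T/C of 1.66 or more leads to stage 2; product T/C1·T/C2 of 3.34 or more counts as active.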

[2] = Diuretic activity at 40 mg/kg (screening dose-103.9 umol/kg) in […] in a one stage experiment; T/C = urine vol of treated rats / urine vol of control rats; assay type: functional; how it was run: as §1
[3] = Diuretic activity at 40 mg/kg (screening dose-77.5 umol/kg) in […] in a one stage experiment; T/C = urine vol of treated rats / urine vol of control rats; assay type: functional; how it was run: as §1
[4] = Diuretic activity at 40 mg/kg (screening dose-82.5 umol/kg) in […] in a one stage experiment; T/C = urine vol of treated rats / urine vol of control rats; assay type: functional; how it was run: as §1
Rattus norvegicus [5] = organism: Rattus norvegicus; assay: […]; assay type: ADME, organism-based, Urine; set-up: dose 30 mg/kg, route oral; conditions: in vivo, po, 30 mg/kg
How it was run: (§2)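 Male Sprague-Dawley rats, about 160 g, fasted 24 h and water withheld 1 1/2 h beforehand; food and water withheld during the test. Dosing by gavage with 25 mL/kg 0.9% saline containing 0.5% (carboxymethyl)cellulose, agent dissolved or suspended. Three cages of two rats each per dose, held in metabolism cages. Urine collected over 5 h. Volume given in mL, Na+ in mequiv. Significance versus control at P < 0.05.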

Rattus norvegicus [6] = assay: Mean excretion of chloride in conscious rats at a dose of 10 mg/kg given orally; assay type: ADME, organism-based; set-up: dose 10 mg/kg, route oral; conditions: in vivo, po
How it was run: (§3)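 Secondary dose-response in male Sprague-Dawley rats (~160 g), fasted and hydrated as in the primary screen. Oral gavage at 0.3-100 mg/kg in 25 mL/kg saline/0.5% CMC, three cages of two rats per dose. Urine collected 5 h; Na, K, Cl, HCO3 measured. Values are mean excretion (mequiv), compared with controls at P < 0.05.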

Rattus norvegicus [7] = assay: Mean excretion of sodium in conscious rats at a dose of 100 mg/kg given orally; assay type: ADME, organism-based; set-up: dose 100 mg/kg, route oral; conditions: in vivo, po; how it was run: as §2
Rattus norvegicus [8] = assay: Mean excretion of sodium in conscious rats at a dose of 3.0 mg/kg given orally; assay type: ADME, organism-based; set-up: dose 3 mg/kg, route oral; conditions: in vivo, po; how it was run: as §2
[9] = Diuretic activity at 40 mg/kg (screening dose-87.7 umol/kg) in […] in a one stage experiment; T/C = urine vol of treated rats / urine vol of control rats; assay type: functional; how it was run: as §1
Rattus norvegicus [10] = assay: Mean excretion of potassium in conscious rats at a dose of 30 mg/kg given orally; assay type: ADME, organism-based; set-up: dose 30 mg/kg, route oral; conditions: in vivo, po; how it was run: as §3
Rattus norvegicus [11] = organism: Rattus norvegicus; assay: […]; assay type: ADME, organism-based, Urine; set-up: dose 10 mg/kg, route oral; conditions: in vivo, po, 10 mg/kg; how it was run: as §2
Rattus norvegicus [12] = assay: Mean excretion of chloride in conscious rats at a dose of 30 mg/kg given orally; assay type: ADME, organism-based; set-up: dose 30 mg/kg, route oral; conditions: in vivo, po; how it was run: as §3
Rattus norvegicus [13] = assay: Mean excretion of potassium in conscious rats at a dose of 100 mg/kg given orally; assay type: ADME, organism-based; set-up: dose 100 mg/kg, route oral; conditions: in vivo, po; how it was run: as §3
Rattus norvegicus [14] = assay: Mean excretion of sodium in conscious rats at a dose of 0.3 mg/kg given orally; assay type: ADME, organism-based; set-up: dose 0.3 mg/kg, route oral; conditions: in vivo, po; how it was run: as §2
Rattus norvegicus [15] = assay: Mean excretion of potassium in conscious rats at a dose of 0.3 mg/kg given orally; assay type: ADME, organism-based; set-up: dose 0.3 mg/kg, route oral; conditions: in vivo, po; how it was run: as §3
Rattus norvegicus [16] = assay: Mean excretion of potassium in conscious rats at a dose of 3.0 mg/kg given orally; assay type: ADME, organism-based; set-up: dose 3 mg/kg, route oral; conditions: in vivo, po; how it was run: as §3
[17] = Diuretic activity at 40 mg/kg (screening dose 87.7 umol/kg) in […] in a two stage experiment; T/C1.2 = urine vol of treated rats / urine vol of control rats; assay type: functional; how it was run: as §1
Rattus norvegicus [18] = assay: Mean excretion of sodium in conscious rats at a dose of 30 mg/kg given orally; assay type: ADME, organism-based; set-up: dose 30 mg/kg, route oral; conditions: in vivo, po; how it was run: as §2
Rattus norvegicus [19] = assay: Mean excretion of chloride in conscious rats at a dose of 100 mg/kg given orally; assay type: ADME, organism-based; set-up: dose 100 mg/kg, route oral; conditions: in vivo, po; how it was run: as §3
Rattus norvegicus [20] = assay: Mean excretion of potassium in conscious rats at a dose of 1.0 mg/kg given orally; assay type: ADME, organism-based; set-up: dose 1 mg/kg, route oral; conditions: in vivo, po; how it was run: as §3
Rattus norvegicus [21] = assay: Mean excretion of potassium in conscious rats at a dose of 10 mg/kg given orally; assay type: ADME, organism-based; set-up: dose 10 mg/kg, route oral; conditions: in vivo, po; how it was run: as §3
Rattus norvegicus [22] = organism: Rattus norvegicus; assay: […]; assay type: ADME, organism-based, Urine; set-up: dose 100 mg/kg, route oral; conditions: in vivo, po, 100 mg/kg; how it was run: as §2
Rattus norvegicus [23] = organism: Rattus norvegicus; assay: […]; assay type: ADME, organism-based, Urine; set-up: dose 0.3 mg/kg, route oral; conditions: in vivo, po, 0.3 mg/kg
How it was run: (§4)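 Dose-response test in male Sprague-Dawley rats of about 160 g, fasted 24 h, with water withheld 1½ h before and during the test. Each rat got a single gavage of 25 mL/kg 0.9% saline with 0.5% carboxymethylcellulose carrying the agent (0.3–100 mg/kg range). Rats were housed two per metabolism cage, and urine was collected for 5 h. Mean urine volume (mL) was compared with controls (P < 0.05).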

Rattus norvegicus [24] = assay: Mean excretion of […] in conscious rats at a dose of 1.0 mg/kg given orally; assay type: ADME, organism-based; set-up: dose 1 mg/kg, route oral; conditions: in vivo, po; how it was run: as §2
Rattus norvegicus [25] = assay: Mean excretion of chloride in conscious rats at a dose of 3.0 mg/kg given orally; assay type: ADME, organism-based; set-up: dose 3 mg/kg, route oral; conditions: in vivo, po; how it was run: as §3
Rattus norvegicus [26] = assay: Mean excretion of sodium in conscious rats at a dose of 10 mg/kg given orally; assay type: ADME, organism-based; set-up: dose 10 mg/kg, route oral; conditions: in vivo, po; how it was run: as §2
Rattus norvegicus [27] = organism: Rattus norvegicus; assay: […]; assay type: ADME, organism-based, Urine; set-up: dose 3 mg/kg, route oral; conditions: in vivo, po, 3 mg/kg; how it was run: as §2
Rattus norvegicus [28] = organism: Rattus norvegicus; assay: […]; assay type: ADME, organism-based, Urine; set-up: dose 1 mg/kg, route oral; conditions: in vivo, po, 1 mg/kg; how it was run: as §4
Rattus norvegicus [29] = assay: Mean excretion of Cl- in conscious rats at a dose of 0.3 mg/kg given orally; assay type: ADME, organism-based, Urine; set-up: dose 0.3 mg/kg, route oral; conditions: in vivo, po; how it was run: as §4
Rattus norvegicus [30] = assay: Mean excretion of chloride in conscious rats at a dose of 1.0 mg/kg given orally; assay type: ADME, organism-based; set-up: dose 1 mg/kg, route oral; conditions: in vivo, po; how it was run: as §3
[31] = Diuretic activity at 40 mg/kg (screening dose-61.3 umol/kg) in […] in a one stage experiment; T/C = urine vol of treated rats / urine vol of control rats; assay type: functional; how it was run: as §1

CC(CN(C)C)c1nnc2n1-c1ccc(Cl)cc1C(c1ccccc1)=NC2 (stereo unspecified)
T/C 1 [1]: 1.25

Clc1ccc2c(c1)C(c1ccccc1)=NCc1nnc(Cc3ccccc3)n1-2
T/C 1 [2]: 0.96

Clc1ccc2c(c1)C(c1ccccc1)=NCc1nnc(C(CN3CCOCC3)c3ccccc3)n1-2 (stereo unspecified)
T/C 1 [3]: 1.46

COC(CN(C)C)c1nnc2n1-c1ccc(Cl)cc1C(c1ccccc1)=NC2 (stereo unspecified)
T/C 1 [4]: 1.32

CC1N=C(c2ccccc2)c2cc(Cl)ccc2-n2c1nnc2C(CN(C)C)c1ccccc1 (stereo unspecified)
Mean urine volume (Rattus norvegicus [5]): 9.56 mL
Mean excretion of Cl- (Rattus norvegicus [6]): 1.33 m equiv
Mean excretion of Na+ (Rattus norvegicus [7]): 2.04 m equiv
Mean excretion of Na+ (Rattus norvegicus [8]): 0.86 m equiv
T/C 1 [9]: 3.05
Mean excretion of K+ (Rattus norvegicus [10]): 0.24 m equiv
Mean urine volume (Rattus norvegicus [11]): 7.53 mL
Mean excretion of Cl- (Rattus norvegicus [12]): 1.64 m equiv
Mean excretion of K+ (Rattus norvegicus [13]): 0.21 m equiv
Mean excretion of Na+ (Rattus norvegicus [14]): 0.74 m equiv
Mean excretion of K+ (Rattus norvegicus [15]): 0.24 m equiv
Mean excretion of K+ (Rattus norvegicus [16]): 0.24 m equiv
T/C 1.2 [17]: 7.05
Mean excretion of Na+ (Rattus norvegicus [18]): 1.65 m equiv
Mean excretion of Cl- (Rattus norvegicus [19]): 1.9 m equiv
Mean excretion of K+ (Rattus norvegicus [20]): 0.19 m equiv
Mean excretion of K+ (Rattus norvegicus [21]): 0.22 m equiv
Mean urine volume (Rattus norvegicus [22]): 10.66 mL
Mean urine volume (Rattus norvegicus [23]): 3.97 mL
Mean excretion of Na+ (Rattus norvegicus [24]): 0.82 m equiv
Mean excretion of Cl- (Rattus norvegicus [25]): 0.91 m equiv
Mean excretion of Na+ (Rattus norvegicus [26]): 1.33 m equiv
Mean urine volume (Rattus norvegicus [27]): 4.96 mL
Mean urine volume (Rattus norvegicus [28]): 4.39 mL
Mean excretion of Cl- (Rattus norvegicus [29]): 0.82 m equiv
Mean excretion of Cl- (Rattus norvegicus [30]): 0.86 m equiv

CN1CCN(CC(c2ccccc2)c2nnc3n2-c2ccc(Cl)cc2C(c2ccccc2)=NC3)CC1.I (stereo unspecified)
T/C 1 [31]: 1.02
